Measurements reported in ChEMBL document CHEMBL3259591, “Three new cembranoid-type diterpenes from Red Sea soft coral Sarcophyton glaucum: isolation and antiproliferative activity against HepG2 cells” (Eur J Med Chem, 2014).

How the values were obtained:
PC-3 [1] = experiment: Induction of apoptosis in human PC3 cells assessed as necrotic cells after 24 hrs using annexin V/propidium iodide double staining by flow cytometry (reference value: 0.640.36 %); assay type: functional
PC-3 [2] = experiment: Cell cycle arrest in human PC3 cells assessed as reduction in cells at S-phase after 24 hrs by flow cytometry (reference value: 32.12 +/- 0.9%); assay type: functional; design: scale not given: the % may be the effect or the level left
HepG2 [3] = experiment: Cytotoxicity against human HepG2 cells after 96 hrs by […]; assay type: functional, cell-based; conditions: HepG2, 96 h
How it was run: (§1)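 Cells seeded at 10 × 10^3/well and held 24 h at 37 °C, 5% CO2. Serum-free RPMI-1640 then added with sample at final 1000, 500, 200, 100, 50, 20, 10 µg/mL (DMSO ≤1% v/v). Incubated 96 h, then rinsed and fixed in 3.7% formaldehyde in saline for ≥20 min. IC50 taken as 50% loss of monolayer, from a straight-line fit of dose-response data.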

A549 = experiment: Cytotoxicity against human A549 cells after 96 hrs by […]; assay type: functional, cell-based; conditions: A549, 96 h; how it was run: as §1
PC-3 [4] = experiment: Induction of apoptosis in human PC3 cells assessed as late apoptotic cells after 24 hrs using annexin V/propidium iodide double staining by flow cytometry (reference value: 0.03 %); assay type: functional
MCF7 = experiment: Cytotoxicity against human MCF7 cells after 96 hrs by […]; assay type: functional, cell-based; conditions: MCF7, 96 h; how it was run: as §1
PC-3 [5] = experiment: Cytotoxicity against human PC3 cells after 96 hrs […]; assay type: functional, cell-based; conditions: PC-3, 96 h; how it was run: as §1
PC-3 [6] = experiment: Induction of apoptosis in human PC3 cells assessed as early apoptotic cells after 24 hrs using annexin V/propidium iodide double staining by flow cytometry (reference value: 0.00 %); assay type: functional
PC-3 [7] = experiment: Cell cycle arrest in human PC3 cells assessed as increase in cells at G0/G1-phase after 24 hrs by flow cytometry (reference value: 49.80 +/- 0.6%); assay type: functional
Vero = experiment: Cytotoxicity against african green monkey Vero cells after 96 hrs […]; assay type: cell-based; conditions: chlorocebus sabaeus; how it was run: as §1
PC-3 [8] = experiment: Induction of apoptosis in human PC3 cells assessed as increase in caspase-3 concentration by colorimetric assay relative to untreated control; assay type: functional
PC-3 [9] = experiment: Induction of apoptosis in human PC3 cells assessed as viable cells after 24 hrs using annexin V/propidium iodide double staining by flow cytometry (reference value: 99.60 %); assay type: functional
HepG2 [10] = experiment: Cell cycle arrest in human HepG2 cells assessed as increase in cells at G0/G1-phase after 24 hrs by flow cytometry (reference value: 44.74 +/- 0.6%); assay type: functional
HepG2 [11] = experiment: Induction of apoptosis in human HepG2 cells assessed as early apoptotic cells after 24 hrs using annexin V/propidium iodide double staining by flow cytometry (reference value: 0.00 %); assay type: functional
HepG2 [12] = experiment: Induction of apoptosis in human HepG2 cells assessed as late apoptotic cells after 24 hrs using annexin V/propidium iodide double staining by flow cytometry (reference value: 0.01 %); assay type: functional
HepG2 [13] = experiment: Induction of apoptosis in human HepG2 cells assessed as necrotic cells after 24 hrs using annexin V/propidium iodide double staining by flow cytometry (reference value: 0.64 %); assay type: functional
HepG2 [14] = experiment: Induction of apoptosis in human HepG2 cells assessed as increase in caspase-3 concentration by colorimetric assay relative to untreated control; assay type: functional
HepG2 [15] = experiment: Induction of apoptosis in human HepG2 cells assessed as viable cells after 24 hrs using annexin V/propidium iodide double staining by flow cytometry (reference value: 99.35 %); assay type: functional
HepG2 [16] = experiment: Cell cycle arrest in human HepG2 cells assessed as reduction in cells at S-phase after 24 hrs by flow cytometry (reference value: 43.65 +/- 1.1%); assay type: functional; design: scale not given: the % may be the effect or the level left

Structure (SMILES) | Activity (PC-3 [1]) | Activity (PC-3 [2]) | IC50 (HepG2 [3]) | IC50 (A549) | Activity (PC-3 [4]) | IC50 (MCF7) | IC50 (PC-3 [5]) | Activity (PC-3 [6]) | Activity (PC-3 [7]) | Activity (Vero) | fold change (FC) (PC-3 [8]) | Activity (PC-3 [9]) | Activity (HepG2 [10]) | Activity (HepG2 [11]) | Activity (HepG2 [12]) | Activity (HepG2 [13]) | fold change (FC) (HepG2 [14]) | Activity (HepG2 [15]) | Activity (HepG2 [16])
C=C1CC[C@@H]2[C@H]([C@@H]3[C@H](C)CC[C@H]13)C2(C)C | 4.34% | 23.29% | 20 µM | 98.4 µM | 2.18% | 20 µM | 9.3 µM | 1.63% | 64.83% | Non-toxic | 2.1 | 91.85% | – | – | – | – | – | – | –
C/C1=C/C2OC(C)(CCCC/C(C)=C\CC1)C(O)C2C(C)C (stereo not drawn) | – | – | 20 µM | 197 µM | – | – | 31.5 µM | – | – | Non-toxic | – | – | 53.57% | 1.22% | 2.18% | 2.99% | 2.6 | 93.61% | 8.33%
CC1=C2CC[C@@H]3O[C@]3(C)CC/C(C)=C/CC/C(C)=C/[C@@H]2OC1=O | – | – | 94 µM | 73.8 µM | – | 25 µM | 216 µM | – | – | Non-toxic | – | – | – | – | – | – | – | – | –
CC1=C2CC[C@H]3O[C@]3(C)CC/C(C)=C\CC/C(C)=C/[C@H]2OC1=O | – | – | 20 µM | 201 µM | – | 29 µM | 112 µM | – | – | Non-toxic | – | – | 51.9% | 1.23% | 1.76% | 3.08% | 2 | 93.93% | 7.11%
COc1cccc2c1C(=O)c1c(O)c3c(c(O)c1C2=O)C[C@@](O)(C(=O)CO)C[C@@H]3O[C@H]1C[C@H](N)[C@H](O)[C@H](C)O1 [DOXORUBICIN] | – | – | 0.48 µM | – | – | – | 0.5 µM | – | – | Non-toxic | – | – | – | – | – | – | – | – | –
